# Source: PubChem BioAssay (The Scripps Research Institute Molecular Screening Center)
# In the library only some 2.7% were active in any assay of this set; here they are far more common.
# SIAE inh: human SIAE inhibitors, primary screen, biochemical, fluorescence polarization, FP-Rh probe, 1536-well HTS | SIAE FP-Rh probe binding | inhibition, % at 9.66 µM | AID 1053197, 2014 | 370,000 tested, 0.69% active | Sialate O-acetylesterase (Homo sapiens), Q9HAT2;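 active means inhibition above a cutoff: mean of compounds within the control limits plus 3 SD of those, cut at about 17% in these data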;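 further: 0% = plate median of compound wells and 100% = probe without SIAE protein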
# Target sequence (Q9HAT2 whole entry, looked up): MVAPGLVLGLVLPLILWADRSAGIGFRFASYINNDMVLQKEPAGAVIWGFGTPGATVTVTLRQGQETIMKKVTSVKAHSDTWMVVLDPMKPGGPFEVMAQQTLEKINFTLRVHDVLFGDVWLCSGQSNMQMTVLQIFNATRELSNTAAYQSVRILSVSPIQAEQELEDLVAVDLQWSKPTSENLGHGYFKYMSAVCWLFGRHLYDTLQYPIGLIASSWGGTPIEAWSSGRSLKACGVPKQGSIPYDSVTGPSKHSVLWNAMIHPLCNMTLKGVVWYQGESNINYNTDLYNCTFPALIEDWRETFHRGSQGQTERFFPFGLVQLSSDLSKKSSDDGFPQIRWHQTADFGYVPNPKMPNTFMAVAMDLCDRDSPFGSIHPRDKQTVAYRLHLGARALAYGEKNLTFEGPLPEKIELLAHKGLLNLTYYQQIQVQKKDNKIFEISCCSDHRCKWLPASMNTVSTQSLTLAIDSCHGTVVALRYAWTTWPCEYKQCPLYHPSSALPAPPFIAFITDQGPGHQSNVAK
# PRMT1 FP inh: PRMT1 methyltransferase inhibitors, primary screen, biochemical, fluorescence polarization; Protein arginine N-methyltransferase 1 (Homo sapiens), Q99873; recombinant PRMT1, activity-based probe fluorescence polarization; inhibition, % at 2.79 µM; 370,000 tested, 1.3% active; AID 652257, 2013;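 active means inhibition above about 21% made by adding two undisclosed values, limit read from the data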
# GSTO1 counter: inhibitors of recombinant GSTO1, primary screen, counter-screen for RBBP9 inhibitor project, biochemical, fluorescence polarization; Glutathione S-transferase omega-1 (Homo sapiens), P78417; activity-based probe fluorescence polarization; inhibition, % at 5.96 µM; 300,000 tested, 1.1% active; AID 1974, 2009;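 active means inhibition above the campaign mean inhibition plus 3 SD, cut at about 35% in these data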;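 further: 0% = GSTO1-1 with DMSO and 100% = wells lacking GSTO1-1 enzyme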
# PAD4 FP inh: human PAD4 inhibitors, primary screen, biochemical, fluorescence polarization, 1536-well format; Protein-arginine deiminase type-4 (Homo sapiens), Q9UM07; 330,000 tested, 0.41% active; AID 485272, 2010; recombinant PAD4, RCA probe fluorescence polarization; inhibition, % at 6.36 µM;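 active means percent inhibition above a cutoff equal to the mean of all tested compounds plus 3 SD, cut at about 15% in these data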;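 further: 0% = PAD4 with RCA probe and DMSO and 100% = probe without PAD4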
# RBBP9 inhibitor: human RBBP9 inhibitors, primary screen, biochemical, fluorescence polarization, FP-Rh probe, HTS. Serine hydrolase RBBP9 (Homo sapiens), O75884. recombinant RBBP9. AID 1515, 2009. 220,000 tested, 0.2% active. inhibition, % at 7.94 µM;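 active means inhibition above the campaign mean of all tested compounds plus 3 SD, cut at about 14% in these data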;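 further: plate controls were DMSO wells with RBBP9 for no effect and wells lacking RBBP9 protein for full effect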
#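 Measured by – fluorescence polarization · Test system – RBBP9 protein · Input – 2.5 µM RBBP9 dispensing solution, before mixing · Measure – percent inhibition from mP, scaled between DMSO and no-protein wells · Benchmarks – DMSO-treated enzyme wells and wells lacking RBBP9 · Times – preincubation 30 min plus labeling 45 min at 25 °C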
# * = called active by the depositor; · = not tested or not shown.
SMILES,SIAE inh,PRMT1 FP inh,GSTO1 counter,PAD4 FP inh,RBBP9 inhibitor
CC(/C=C/c1ccccc1)=N\NC(=O)c1ccncc1,7,2,9,3,-3
Cc1ccc(NC2=C(NC(=O)c3ccccc3)C(=O)c3ccccc3C2=O)cc1Cl,7,11,62*,3,-4
CCn1c(CCNC(=O)c2cccs2)nnc1SCC(=O)c1ccc(OC)cc1,6,22*,4,-12,0
O=C(/C=C/c1ccco1)Nc1nc(-c2ccccn2)cs1,0,23*,12,-5,-8
CC1CC(C)CN(CCCNC(=O)Cn2ncc3c(=O)oc4ccccc4c32)C1 (centres undefined),0,-1,6,3,-10
CCOc1cc(CNc2ccc3[nH]c(=O)[nH]c3c2)ccc1OCC(=O)NC(C)(C)C,3,10,-1,-15,1
CCN1C(=O)c2ccccc2S(=O)c2ccc(C(=O)NCc3ccccn3)cc21 (centres undefined),0,-2,37*,4,-5
c1ccc(CN(Cc2ccccc2)Cc2nnc(-c3cc4ccccc4[nH]3)s2)cc1,-4,0,·,0,·
O=c1cc(CSc2ccc(Cl)cc2)[nH]c2[nH]n(-c3ccccc3)c(=O)c12,14,24*,-191,2,-10
CCOC(=O)c1cnc(-n2nc(C)cc2C)[nH]c1=O,-6,1,-6,2,-3
C=CCc1cccc(/C=N/c2ncccc2O)c1O,16,22*,20,-5,7
O=S(=O)([N-]c1nc2ccccc2nc1-[n+]1ccc(-c2ccncc2)cc1)c1ccccc1,1,22*,2,1,-7
Nc1nc2ccc(Cc3ccncc3)cc2s1,-2,5,7,1,·
COc1ccccc1CCNC(=O)c1cnn2c(C(F)F)cc(C)nc12,-1,2,-2,-3,-7
Cc1ccc(-n2[nH]c(C)c(C=Nc3ccc4[nH]c(=O)[nH]c4c3)c2=O)cc1C,5,13,-11,1,1
O=C(NNC(=O)c1cc2cc(Br)ccc2oc1=O)c1ccc(O)cc1,8,-1,5,1,-7
COC(=O)c1ccc(C2Nc3ccc(/C(C)=N/NC(=O)C(OC)c4ccccc4)cc3C3C=CCC32)cc1 (centres undefined),22*,16,21,-10,1
Cc1nn(-c2ccccc2)c(Cl)c1CN(C(=O)CCl)c1cccc2ccccc12,6,1,89*,8,-9
Cc1cccc(CS(=O)(=O)c2ncc(Cl)c(C(=O)NCc3ccccc3)n2)c1,4,24*,-2,-3,·
O=c1c2sccc2[nH]c(=S)n1Cc1ccccc1,5,-2,10,2,-4
COc1ccc(C2/C(=C(/O)c3ccc4c(c3)CC(C)O4)C(=O)C(=O)N2CCCn2ccnc2)cc1 (centres undefined),3,0,1,-2,·
Oc1cccc(-c2nc3ccccc3s2)c1,-3,2,14,-1,-8
O=C1[C@@H](C2CCCCC2)[C@@H]2c3ccccc3C=NN2[C@@H]2c3ccccc3C=NN12,1,-1,·,·,·
CCc1nc2sc3ccccc3c(=O)c2c(=O)n1Cc1ccco1,-5,21*,11,0,-13
COC(=O)c1cc(C)sc1NC(=O)CSc1ncccn1,4,22*,11,2,·
SMILES,SIAE inh,PRMT1 FP inh,GSTO1 counter,PAD4 FP inh,RBBP9 inhibitor
O=C(NCCCN1CCOCC1)C1Nc2ccc(OC(F)(F)F)cc2C2C=CCC12 (centres undefined),13,0,2,2,·
O=C(O)c1ccccc1C(=O)Nc1ccc(S(=O)(=O)Nc2nccs2)cc1,2,24*,4,3,·
CCCn1c2ccccc2c2nnc(SCCN3CCOCC3)nc21,0,24*,-3,3,·
c1ccc2sc(Nc3nc4cc5c(cc4s3)OCO5)nc2c1,7,-1,0,-2,-4
CN(C)C1=NCC(CSC(=N)N)S1 (centres undefined),1,25*,5,2,-5
Cc1ccc(C)c(/C=N/n2cc(-c3ccccc3)[nH]c2=S)c1,2,24*,1,-2,-9
Oc1ccc(/C=N/N2CCN(C3c4ccccc4-c4ccccc43)CC2)cc1O,5,4,44*,8,-7
COC(C(=O)Nc1ccc(S(=O)(=O)Nc2c(C)cccc2C)cc1)c1ccccc1 (centres undefined),-8,-2,0,-4,1
O=S(=O)(Nc1nc(-c2sccc2Cl)cs1)c1cc(Cl)ccc1Cl,·,·,40*,-9,0
Cc1ccc(CNC(=O)COc2ccc(C(=O)c3ccc(F)cc3)cc2)cc1,-6,-1,56*,6,-6
O=C1C=C(c2ccccc2)C(=O)N1Nc1ccccc1,1,22*,0,0,-7
O=C(/C=C/c1ccc([N+](=O)[O-])s1)N1CCCCC1,11,-5,35*,-5,-9
COc1ccc(-c2cc(NC(C)=O)c3ncc(-c4cccc(C(C)=O)c4)n3c2)cc1OC,-9,0,·,·,·
CCc1cccc(OCC(=O)Nc2ccc(S(=O)(=O)Nc3onc(C)c3C)cc2)c1,4,-1,20,-4,-5
Cc1cc(NS(=O)(=O)c2ccc(Nc3nc(-c4ccc(C)c(C)c4)cs3)cc2)no1,12,6,9,-2,-4
O=C(CN1C(=O)S/C(=C\c2ccccc2Cl)C1=O)NCCCn1ccnc1,3,24*,-9,-5,·
Cc1nc(NC(=O)C(C)Oc2cccc(Cl)c2)sc1C(=O)N(C)C (centres undefined),1,-1,2,4,-5
CC[n+]1c(/C=C(\C)Nc2ccccc2)sc2ccccc21,0,2,16,3,-4
NC(=O)c1cc[n+](CC2=C(C(=O)O)N3C(=O)[C@@H](NC(=O)C(c4ccccc4)S(=O)(=O)[O-])[C@H]3SC2)cc1 (some centres undefined),·,·,2,-5,-2
C(=N\Nc1nc(-c2ccccc2)cs1)/c1ccco1,8,24*,6,2,0
CC1CCN(C(=O)COc2cccc3c2CCN(Cc2ccccc2)C3=O)CC1,17*,2,-9,4,5
COc1ccc(-n2nnnc2SCC(=O)c2ccc(O)c(O)c2)cc1,4,-2,31,1,-1
Cc1ccc(C(CNC(=O)C(=O)Nc2ccc3c(c2)OCCO3)N2CCN(C)CC2)cc1 (centres undefined),6,-1,6,-6,·
CC(=O)c1ccc(NC(=O)CSc2nnc(-c3ccco3)c(-c3ccco3)n2)cc1,8,73*,35*,-4,1
Cc1ccc(NC(=O)c2ccc3c(=O)n4c(nc3c2)CCCCC4)nc1,5,0,9,1,·
O=S(=O)(Nc1nc2c(s1)CCCC2)c1ccc2ccccc2c1,4,-1,15,-7,-5
CC/C(=N/Nc1ccc(Cl)cc1)c1cnnc(SC)n1,0,0,50*,-2,-3
